Series [1] concerns Trypanosoma cruzi. The series is described as follows: Antitrypanosomal activity against Trypanosoma cruzi strain CL Brener epimastigotes measured after 72 hrs by Neubauer chamber based cell counting method. The series is classed as functional, organism-based. Summed up:
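CL-Brener epimastigotes were grown in BHT medium at 28 °C and seeded at 3-4 × 10^6 parasites/mL. Compound was added in DMSO (1% final) at 5-100 µg/mL, with benznidazole as positive control. After 72 h, parasites were counted in a Neubauer chamber and inhibition was taken relative to untreated growth. IC50 came from the inhibition-concentration plot. Triplicates were run; values average three independent experiments.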

For series [2], the system named is Vero. The series is described as follows: Cytotoxicity against African green monkey Vero cells at 20 uM after 2 days by neutral red uptake assay. The series is classed as cell-based. The conditions noted are these: chlorocebus sabaeus, 48 h.
Series [3] in a line: Octanol/water partition coefficient, log P of the compound. The series is classed as physicochemical.
Series [4] deals with Leishmania donovani. The series is described as follows: Antileishmanial activity against Leishmania donovani S1 promastigotes after 72 hrs by alamar blue assay. The series is classed as functional, organism-based. The conditions noted are these: S1, 72 h. The essentials: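 Leishmania donovani strain S1 promastigotes at 2×10^6 cells/mL were exposed to final concentrations of 40, 8 and 1.6 µg/mL. Plates were incubated 72 h at 26 °C, and growth was read by Alamar blue. Pentamidine and amphotericin B served as standards.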

Series [5] addresses Sterol 14-alpha demethylase (Trypanosoma cruzi (strain CL Brener)) (UniProt Q7Z1V1). As to the kind of experiment: Inhibition of Trypanosoma cruzi CYP51 assessed as residual enzyme activity at 100 uM using [3H]-MDL as substrate pretreated for 5 mins followed by NADPH addition by RP-HPLC analysis relative to control. Summed up: (§1)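 TcCYP51 was reconstituted with T. brucei CPR and DLPC (1:2:50 molar), preincubated 10 min at room temperature. The reaction held 1 µM enzyme and 50 µM [3H]-labelled/unlabelled 24-methylenedihydrolanosterol in 20 mM MOPS pH 7.4, 50 mM KCl, 5 mM MgCl2, 10% glycerol, isocitrate dehydrogenase and 25 mM isocitrate. Inhibitor (1-100 µM) was preincubated 5 min at 37 °C, then 5 µM NADPH started the reaction. Products were detected by radioactivity.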

For series [6] the target is unchanged. The series is described as follows: Inhibition of Trypanosoma cruzi CYP51 assessed as residual enzyme activity at 100 uM using [3H]-MDL as substrate pretreated for 10 mins followed by NADPH addition by RP-HPLC analysis relative to control. The essentials: as §1
In series [7] the target is Sterol 14-alpha demethylase (Trypanosoma cruzi (strain CL Brener), UniProt Q7Z1V1). As to the kind of experiment: Binding affinity to Trypanosoma cruzi CYP51 by spectrophotometric method. Summed up: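 Spectral titration used 2 µM TcCYP51 in buffer A at 24 °C, scanned over 350-500 nm in tandem cuvettes. Ligand was added stepwise from 1 or 10 mM DMSO stocks until the spectral response peaked, with DMSO added to the reference cuvette. Apparent Kd came from fitting absorbance change against free ligand concentration to a rectangular hyperbola.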

Molecules are shown by their SMILES.

Sequence of Sterol 14-alpha demethylase (Trypanosoma cruzi (strain CL Brener)) (Q7Z1V1 whole entry, looked up): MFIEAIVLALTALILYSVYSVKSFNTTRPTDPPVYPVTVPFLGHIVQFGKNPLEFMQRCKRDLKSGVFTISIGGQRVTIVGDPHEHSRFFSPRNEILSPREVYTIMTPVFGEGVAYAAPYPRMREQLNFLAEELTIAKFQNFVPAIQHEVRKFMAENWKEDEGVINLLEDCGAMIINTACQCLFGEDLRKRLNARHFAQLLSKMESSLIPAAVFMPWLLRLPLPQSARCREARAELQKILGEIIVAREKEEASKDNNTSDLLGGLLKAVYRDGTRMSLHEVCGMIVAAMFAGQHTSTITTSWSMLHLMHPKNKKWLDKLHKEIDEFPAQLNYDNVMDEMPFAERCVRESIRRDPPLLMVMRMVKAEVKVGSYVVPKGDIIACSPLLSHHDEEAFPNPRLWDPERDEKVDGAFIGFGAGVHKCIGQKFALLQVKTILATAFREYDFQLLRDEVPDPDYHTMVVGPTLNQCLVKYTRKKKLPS
Sequence of Sterol 14-alpha demethylase (Q7Z1V1 whole entry): as the sequence (Q7Z1V1 whole entry, looked up) above

On to `CC(C)=CCC/C(C)=C/CC/C(C)=C/Cn1cc(-c2ccccc2)nn1`, for which the IC50 in series [1] turned out to be 34 µM; in series [4] it was 48 µM. In addition, in series [2], the Activity entry was “Non-Toxic”. Besides, the logP in series [3] is 6.95.

In turn, `O=C(Cn1ccnc1[N+](=O)[O-])NCc1ccccc1` [BENZNIDAZOLE] gave a log partition coefficient (logP) in series [3] of 0.78.

As for `COC(=O)c1cn(CC=C(C)C)nn1`, the concentration for half-maximal inhibition (IC50) in series [1] and in series [4] was over 100 µM in each case. Moreover, in series [2], the Activity result is reported as “Non-Toxic”. In series [3], the logP is 1.3.

Take `CCCCCc1cn(C/C=C(\C)CCC=C(C)C)nn1`: the figures for the 50% inhibitory concentration (IC50) in series [1] and in series [4] were 51 µM and 94 µM, respectively. Moreover, the Activity entry in series [2] is “Non-Toxic”. In addition, the logP in series [3] came out at 5.45.

Take `CCCCCc1cn(C/C=C(\C)CC/C=C(\C)CCC=C(C)C)nn1`: the IC50 in series [1] amounted to 29 µM; in series [4] it was 44 µM. In addition, the Activity in series [5] was 9%; in series [2], “Non-Toxic”; in series [6], 33%. Besides, the log partition coefficient (logP) in series [3] was 7.5.

In the case of `CC(C)=CCC/C(C)=C/Cn1cc(-c2ccccc2)nn1`, the values for the half-inhibitory concentration (IC50) in series [1] and in series [4] were 39 µM and 49 µM, respectively. Also, the Activity entry in series [2] was “Non-Toxic”. For the same molecule, the lipophilicity (logP) in series [3] came to 4.91.

As to `CCCCCc1cn(CC=C(C)C)nn1`, the half-maximal inhibitory concentration (IC50) in series [1] and in series [4] was over 100 µM throughout. The Activity entry in series [2] is “Non-Toxic”. The logP in series [3] turned out to be 3.46.

For the molecule `COC(=O)c1cn(C/C=C(\C)CCC=C(C)C)nn1`, the IC50 was 87 µM in series [1] and over 100 µM in series [4]. In addition, the Activity result in series [2] is on record as “Non-Toxic”. This molecule registered a logP in series [3] of 3.2.

For `COC(=O)c1cn(C/C=C(\C)CC/C=C(\C)CCC=C(C)C)nn1`, the results for the half-inhibitory concentration (IC50) in series [1] and in series [4] were 9 µM and 31 µM, respectively. Besides, the Activity in series [5] was 35%; in series [2], “Non-Toxic”; in series [6], 63%. In series [3], this molecule showed a log partition coefficient (logP) of 5.25.

In the case of `CC(C)=CCC/C(C)=C/CC/C(C)=C\Cn1cc(-c2ccccc2)nn1`, the IC50 stood at 32 µM in series [1] and 49 µM in series [4]. Also, the Activity entry in series [2] is reported as “Non-Toxic”. The molecule further had a log partition coefficient (logP) in series [3] of 6.95.

Regarding `CCCc1cn(C/C=C(\C)CC/C=C(\C)CCC=C(C)C)nn1`, the figures for the concentration for half-maximal inhibition (IC50) in series [1] and in series [4] were 18 µM and 51 µM, respectively. Besides, the Activity in series [5] is 27%; in series [2], “Non-Toxic”; in series [6], 56%. The molecule also registered a logP in series [3] of 6.5.

For the molecule `CCCc1cn(C/C=C(/C)CCC=C(C)C)nn1`, the IC50 in series [1] and in series [4] was 44 µM throughout. The Activity result in series [2] is recorded as “Non-Toxic”. The same molecule came in with a logP in series [3] of 4.05.

On to `CCCCCCCCc1cn(C/C=C(\C)CCC=C(C)C)nn1`, for which the IC50 in series [1] worked out at 27 µM; in series [4], 57 µM. Moreover, the Activity result in series [2] is “Non-Toxic”. The logP in series [3] worked out at 6.92.

Consider `CCCCCCCCc1cn(C/C=C(/C)CC/C=C(\C)CCC=C(C)C)nn1`, for which the IC50 in series [1] was over 100 µM; in series [4], 52 µM. The Activity result in series [2] was “Non-Toxic”. The logP in series [3] was found to be 8.76.

`CC(C)=CCC/C(C)=C\Cn1cc(-c2ccccc2)nn1`: the half-maximal inhibitory concentration (IC50) in series [1] worked out at 39 µM; in series [4], 49 µM. Also, in series [2], the Activity result is listed as “Non-Toxic”. Also, the logP in series [3] amounted to 4.91.

Regarding `CCCCCCCCc1cn(C/C=C(/C)CCC=C(C)C)nn1`, the concentration for half-maximal inhibition (IC50) in series [1] came out at 34 µM; in series [4] it was 16 µM. Moreover, the Activity entry in series [2] is “Non-Toxic”. The molecule further had a log partition coefficient (logP) in series [3] of 6.92.

`COC(=O)c1cn(C/C=C(/C)CCC=C(C)C)nn1`: the IC50 in series [1] was 87 µM; in series [4], over 100 µM. For the same molecule, the Activity entry in series [2] is “Non-Toxic”. This molecule also gave a logP in series [3] of 3.2.

Regarding `CC(C)=CCn1cc(-c2ccccc2)nn1`, the IC50 in series [1] and in series [4] was over 100 µM in each case. Besides, the Activity entry in series [2] is reported as “Non-Toxic”. In series [3], this molecule registered a logP of 2.82.

Turning to `CCCCCc1cn(C/C=C(/C)CC/C=C(\C)CCC=C(C)C)nn1`, the IC50 in series [1] was 18 µM; in series [4], 11 µM. The results for the Activity in series [5], in series [2] and in series [6] were 7%, “Non-Toxic” and 39%, respectively. The Kd in series [7] was 7.6 µM. The same molecule had a lipophilicity (logP) in series [3] of 7.5.

Regarding `CCCc1cn(C/C=C(/C)CC/C=C(\C)CCC=C(C)C)nn1`, the half-inhibitory concentration (IC50) in series [1] worked out at 17 µM; in series [4], 33 µM. The Activity was 14% in series [5], “Non-Toxic” in series [2] and 49% in series [6]. In series [3], this molecule returned a lipophilicity (logP) of 6.5.

In the case of `CCCCCCCCc1cn(C/C=C(\C)CC/C=C(\C)CCC=C(C)C)nn1`, the values for the half-inhibitory concentration (IC50) in series [1] and in series [4] were over 100 µM and 36 µM, respectively. Further, the Activity entry in series [2] is recorded as “Non-Toxic”. Further, the logP in series [3] stood at 8.76.

Consider `CCCc1cn(C/C=C(\C)CCC=C(C)C)nn1`, for which the IC50 amounted to 31 µM in series [1] and 72 µM in series [4]. Further, the Activity result in series [2] is listed as “Non-Toxic”. Further, the log partition coefficient (logP) in series [3] worked out at 4.5.

In the case of `CCCCCCCCc1cn(CC=C(C)C)nn1`, the IC50 was 27 µM in series [1] and over 100 µM in series [4]. Besides, in series [2], the Activity entry is listed as “Non-Toxic”. Also, in series [3], the logP stood at 4.92.

Regarding `CCCc1cn(CC=C(C)C)nn1`, the IC50 in series [1] and in series [4] was over 100 µM in each case. In addition, the Activity result in series [2] is given as “Non-Toxic”. In addition, the logP in series [3] stood at 2.47.

Turning to `CCCCCc1cn(C/C=C(/C)CCC=C(C)C)nn1`, the results for the 50% inhibitory concentration (IC50) in series [1] and in series [4] were 36 µM and 40 µM, respectively. For the same molecule, the Activity entry in series [2] is listed as “Non-Toxic”. Also, the logP in series [3] came to 5.45.

As to `COC(=O)c1cn(C/C=C(/C)CC/C=C(\C)CCC=C(C)C)nn1`, the IC50 worked out at 15 µM in series [1] and 11 µM in series [4]. Besides, the Activity in series [5] is 26%; in series [2], “Non-Toxic”; in series [6], 59%. Besides, the log partition coefficient (logP) in series [3] was 5.25.

As to `N=C(N)c1ccc(OCCCCCOc2ccc(C(=N)N)cc2)cc1` [PENTAMIDINE], the log partition coefficient (logP) in series [3] worked out at 1.49.

The values are drawn from ChEMBL document CHEMBL4261495, “Antitrypanosomal and antileishmanial activity of prenyl-1,2,3-triazoles” (Medchemcomm, 2017).
